≈ marks a conversion by molar mass, not a printed value.

Assay [1] relates to HCT-8. The assay is described as follows: Cytotoxicity against human ileocecal carcinoma cells (HCT-8) using SRB assay. The settings on record: read-out: ED50 (the source's name). The class given is functional. The gist of the method:
(§1)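 Cells grown at 37 °C in RPMI-1640 with 10% FBS and 100 µg/mL kanamycin, humidified 5% CO2. Seeding density set per line so control A562 reads 1-2.5. Drug given from DMSO stocks, final DMSO ≤2% (v/v), for 3 days. SRB stain, absorbance at 562 nm. […] Triplicates.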
Background: Sulforhodamine B stains cellular protein and so reports cell mass.

Assay [2] relates to SK-MEL-2. Briefly: The compound was tested for the cytotoxicity for the cell lines of human melanoma cancer (SKMEL-2) using SRB assay. The assay is classed as functional. The conditions noted are these: read-out: ED50 (the source's name). In outline:
as §1

Assay [3] concerns CAKI-1. Briefly: Cytotoxicity against human renal cancer cells (CAKI-1) using SRB assay. The assay is classed as functional. The settings on record: read-out: ED50 (the source's name). In outline: as §1
Assay [4] concerns MCF7. Briefly: Cytotoxicity against human breast cancer cells (MCF-7) using SRB assay. The assay is classed as functional. The conditions noted are these: read-out: ED50 (the source's name). The gist of the method:
as §1

Assay [5] addresses Tubulin (Bos taurus, UniProt Q6B856+Q862L2+Q862F3). The assay is described as follows: Inhibition of bovine brain tubulin polymerization (ITP).
In assay [6] the test system is A549. The assay is described as follows: Cytotoxicity against human lung carcinoma cells (A-549) using SRB assay. The assay is classed as functional. The conditions noted are these: read-out: ED50 (the source's name). The gist of the method: as §1
Assay [7] has as its system KB. Briefly: Cytotoxicity against human epidermoid carcinoma of the nasopharyngeal cells (KB) using SRB assay. The settings on record: read-out: ED50 (the source's name). The class given is functional. The gist of the method: as §1
Assay [8] addresses Tubulin (Bos taurus) (UniProt Q6B856+Q862L2+Q862F3). The assay is described as follows: % inhibition of [3H]colchicine binding to bovine brain tubulin at a concentration of 5 uM. In outline:
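[3H]colchicine at 5 µM incubated with 1 µM tubulin. Inhibitor present at the stated concentration (5 or 1 µM). Result given as % inhibition of colchicine binding ± SD.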

In the case of `O=C1CC(c2ccccc2)Nc2ccccc21` (stereo not drawn) [Aza-flavanone], the EC50 in assay [1] was determined as 0.013 µg/mL (≈ 0.0582 µM); in assay [2], 0.13 µg/mL (≈ 0.582 µM); in assay [3] it was 0.013 µg/mL (≈ 0.0582 µM); in assay [4], 0.13 µg/mL (≈ 0.582 µM); in assay [6] it was 0.013 µg/mL (≈ 0.0582 µM); in assay [7] it was 0.07 µg/mL (≈ 0.314 µM). For the same molecule, in assay [5], the IC50 stood at 2700 nM.
As for `O=C1CC(c2cccc(F)c2)Nc2cc3c(cc21)OCO3` (stereo not drawn), the EC50 in assay [1] worked out at 0.016 µg/mL (≈ 0.0561 µM); in assay [2], 0.016 µg/mL (≈ 0.0561 µM); in assay [3], 0.016 µg/mL (≈ 0.0561 µM); in assay [4], 0.032 µg/mL (≈ 0.112 µM); in assay [6], 0.012 µg/mL (≈ 0.0421 µM); in assay [7], 0.012 µg/mL (≈ 0.0421 µM). In assay [5], this molecule yielded an IC50 of 750 nM. The inhibition in assay [8] was determined as 75%.
For the molecule `COc1cccc([C@@H]2C/C(=N\NC(=O)C(=O)NC(C)c3ccccc3)c3ccccc3N2)c1` (stereo partly drawn), the EC50 in assay [1] was determined as 3.8 µg/mL (≈ 8.59 µM); in assay [3], 25 µg/mL (≈ 56.5 µM); in assay [4], 8 µg/mL (≈ 18.1 µM); in assay [6] it was 8 µg/mL (≈ 18.1 µM); in assay [7] it was 8 µg/mL (≈ 18.1 µM). The IC50 in assay [5] was greater than 40000 nM.
For `O=C1C[C@@H](c2ccccc2F)Nc2cc3c(cc21)OCO3`, the EC50 in assay [1] worked out at 0.09 µg/mL (≈ 0.315 µM); in assay [3] it was 1 µg/mL (≈ 3.51 µM); in assay [4], 0.1 µg/mL (≈ 0.351 µM); in assay [6] it was 0.18 µg/mL (≈ 0.631 µM); in assay [7], 0.08 µg/mL (≈ 0.28 µM). The molecule further showed an IC50 in assay [5] of 560 nM. Moreover, in assay [8], the inhibition is 51%.
As for `COc1cccc([C@H]2C/C(=N\NC(=O)C(=O)NC(C)c3ccccc3)c3cc4c(cc3N2)OCO4)c1` (stereo partly drawn), the EC50 in assay [1] was 1.5 µg/mL (≈ 3.08 µM); in assay [3] it was greater than 25 µg/mL; in assay [4], 6.3 µg/mL (≈ 12.9 µM); in assay [6] it was 11.5 µg/mL (≈ 23.6 µM); in assay [7], 12 µg/mL (≈ 24.7 µM). In assay [5], this molecule came in with an IC50 greater than 40000 nM.
In the case of `COc1cccc(C2CC(=O)c3ccccc3N2)c1` (stereo not drawn), the EC50 in assay [1] was 0.12 µg/mL (≈ 0.474 µM); in assay [2], 0.2 µg/mL (≈ 0.79 µM); in assay [3], 0.32 µg/mL (≈ 1.26 µM); in assay [4], 0.32 µg/mL (≈ 1.26 µM); in assay [6], 0.23 µg/mL (≈ 0.908 µM); in assay [7], 0.11 µg/mL (≈ 0.434 µM). This molecule also showed an IC50 in assay [5] of 3300 nM.
`O=C1C[C@H](c2ccccc2F)Nc2cc3c(cc21)OCO3`: the EC50 is 0.5 µg/mL (≈ 1.75 µM) in assay [1]; 1.25 µg/mL (≈ 4.38 µM) in assay [3]; 0.85 µg/mL (≈ 2.98 µM) in assay [4]; 0.6 µg/mL (≈ 2.1 µM) in assay [6]; 0.43 µg/mL (≈ 1.51 µM) in assay [7]. The same molecule registered an IC50 in assay [5] of 12000 nM.
With `O=C1CC(c2ccccc2F)Nc2cc3c(cc21)OCO3` (stereo not drawn), the EC50 in assay [1] was found to be 0.13 µg/mL (≈ 0.456 µM); in assay [2] it was 0.125 µg/mL (≈ 0.438 µM); in assay [3] it was 1 µg/mL (≈ 3.51 µM); in assay [4], 0.06 µg/mL (≈ 0.21 µM); in assay [6], 0.08 µg/mL (≈ 0.28 µM); in assay [7] it was 0.06 µg/mL (≈ 0.21 µM). Besides, in assay [5], the IC50 is 1100 nM.
In the case of `COc1cccc([C@@H]2CC(=O)c3cc4c(cc3N2)OCO4)c1`, the EC50 in assay [1] was 0.02 µg/mL (≈ 0.0673 µM); in assay [3], 0.25 µg/mL (≈ 0.841 µM); in assay [4] it was 0.03 µg/mL (≈ 0.101 µM); in assay [6], 0.03 µg/mL (≈ 0.101 µM); in assay [7], 0.02 µg/mL (≈ 0.0673 µM). Moreover, the half-maximal inhibitory concentration (IC50) in assay [5] turned out to be 690 nM. In addition, the inhibition in assay [8] came to 67%.
For the molecule `COc1ccccc1C1CC(=O)c2ccccc2N1` (stereo not drawn), the EC50 in assay [1] was found to be 6 µg/mL (≈ 23.7 µM); in assay [2], 12.5 µg/mL (≈ 49.3 µM); in assay [3], 25 µg/mL (≈ 98.7 µM); in assay [4], 6.5 µg/mL (≈ 25.7 µM); in assay [6], 6 µg/mL (≈ 23.7 µM); in assay [7] it was 1.8 µg/mL (≈ 7.11 µM). The molecule also displayed an IC50 in assay [5] greater than 40000 nM.
As for `COc1cccc([C@H]2CC(=O)c3cc4c(cc3N2)OCO4)c1`, the EC50 stood at 0.08 µg/mL (≈ 0.269 µM) in assay [1]; 0.25 µg/mL (≈ 0.841 µM) in assay [3]; 0.12 µg/mL (≈ 0.404 µM) in assay [4]; 0.09 µg/mL (≈ 0.303 µM) in assay [6]; 0.07 µg/mL (≈ 0.235 µM) in assay [7]. The IC50 in assay [5] is 2300 nM.
Consider `COc1cccc([C@H]2CC(=O)c3ccccc3N2)c1`, for which the EC50 was found to be 0.5 µg/mL (≈ 1.97 µM) in assay [1]; 3.8 µg/mL (≈ 15 µM) in assay [3]; 0.6 µg/mL (≈ 2.37 µM) in assay [4]; 0.5 µg/mL (≈ 1.97 µM) in assay [6]; 0.5 µg/mL (≈ 1.97 µM) in assay [7]. Also, the IC50 in assay [5] was found to be 7200 nM.
In the case of `COc1cccc(C2CC(=O)c3cc4c(cc3N2)OCO4)c1` (stereo not drawn), the EC50 came to 0.04 µg/mL (≈ 0.135 µM) in assay [1]; 0.06 µg/mL (≈ 0.202 µM) in assay [2]; 0.06 µg/mL (≈ 0.202 µM) in assay [3]; 0.04 µg/mL (≈ 0.135 µM) in assay [4]; 0.04 µg/mL (≈ 0.135 µM) in assay [6]; 0.02 µg/mL (≈ 0.0673 µM) in assay [7]. The molecule also displayed an IC50 in assay [5] of 820 nM. In assay [8], this molecule returned an inhibition of 60%.

The term IC50 denotes the concentration that gives 50% inhibition. In general, inhibition refers to the change of the read-out against control, counted positive when it falls.

The values are drawn from ChEMBL document CHEMBL1131317, “Antitumor agents. 181. Synthesis and biological evaluation of 6,7,2',3',4'-substituted-1,2,3,4-tetrahydro-2-phenyl-4-quinolones as a new class of antimitotic antitumor agents” (J Med Chem, 1998).
